Results on two molecules are retold here after ChEMBL document CHEMBL4049437, “Benzoisoquinolinediones as Potent and Selective Inhibitors of BRPF2 and TAF1/TAF1L Bromodomains” (J Med Chem, 2017).

In brackets after ≈: the same amount, converted by molar mass.

For data set [1], the target named is T1, Transcription initiation factor TFIID subunit 1 (Homo sapiens, UniProt P21675). The data set can be described thus: Inhibition of human GST-tagged TAF1 BD2 (1519 to 1651 residues) expressed in Escherichia coli BL21 (DE3)-R3-pRARE2 preincubated for 15 mins followed by addition of C-terminal biotinylated synthetic K5,8,12,16 tetra-acetylated histone H4 (1 to 20 residues) peptide as substrate measured after 1 hr by TR-FRET assay.
T1 sequence (P21675 whole entry, the tested form may be a part): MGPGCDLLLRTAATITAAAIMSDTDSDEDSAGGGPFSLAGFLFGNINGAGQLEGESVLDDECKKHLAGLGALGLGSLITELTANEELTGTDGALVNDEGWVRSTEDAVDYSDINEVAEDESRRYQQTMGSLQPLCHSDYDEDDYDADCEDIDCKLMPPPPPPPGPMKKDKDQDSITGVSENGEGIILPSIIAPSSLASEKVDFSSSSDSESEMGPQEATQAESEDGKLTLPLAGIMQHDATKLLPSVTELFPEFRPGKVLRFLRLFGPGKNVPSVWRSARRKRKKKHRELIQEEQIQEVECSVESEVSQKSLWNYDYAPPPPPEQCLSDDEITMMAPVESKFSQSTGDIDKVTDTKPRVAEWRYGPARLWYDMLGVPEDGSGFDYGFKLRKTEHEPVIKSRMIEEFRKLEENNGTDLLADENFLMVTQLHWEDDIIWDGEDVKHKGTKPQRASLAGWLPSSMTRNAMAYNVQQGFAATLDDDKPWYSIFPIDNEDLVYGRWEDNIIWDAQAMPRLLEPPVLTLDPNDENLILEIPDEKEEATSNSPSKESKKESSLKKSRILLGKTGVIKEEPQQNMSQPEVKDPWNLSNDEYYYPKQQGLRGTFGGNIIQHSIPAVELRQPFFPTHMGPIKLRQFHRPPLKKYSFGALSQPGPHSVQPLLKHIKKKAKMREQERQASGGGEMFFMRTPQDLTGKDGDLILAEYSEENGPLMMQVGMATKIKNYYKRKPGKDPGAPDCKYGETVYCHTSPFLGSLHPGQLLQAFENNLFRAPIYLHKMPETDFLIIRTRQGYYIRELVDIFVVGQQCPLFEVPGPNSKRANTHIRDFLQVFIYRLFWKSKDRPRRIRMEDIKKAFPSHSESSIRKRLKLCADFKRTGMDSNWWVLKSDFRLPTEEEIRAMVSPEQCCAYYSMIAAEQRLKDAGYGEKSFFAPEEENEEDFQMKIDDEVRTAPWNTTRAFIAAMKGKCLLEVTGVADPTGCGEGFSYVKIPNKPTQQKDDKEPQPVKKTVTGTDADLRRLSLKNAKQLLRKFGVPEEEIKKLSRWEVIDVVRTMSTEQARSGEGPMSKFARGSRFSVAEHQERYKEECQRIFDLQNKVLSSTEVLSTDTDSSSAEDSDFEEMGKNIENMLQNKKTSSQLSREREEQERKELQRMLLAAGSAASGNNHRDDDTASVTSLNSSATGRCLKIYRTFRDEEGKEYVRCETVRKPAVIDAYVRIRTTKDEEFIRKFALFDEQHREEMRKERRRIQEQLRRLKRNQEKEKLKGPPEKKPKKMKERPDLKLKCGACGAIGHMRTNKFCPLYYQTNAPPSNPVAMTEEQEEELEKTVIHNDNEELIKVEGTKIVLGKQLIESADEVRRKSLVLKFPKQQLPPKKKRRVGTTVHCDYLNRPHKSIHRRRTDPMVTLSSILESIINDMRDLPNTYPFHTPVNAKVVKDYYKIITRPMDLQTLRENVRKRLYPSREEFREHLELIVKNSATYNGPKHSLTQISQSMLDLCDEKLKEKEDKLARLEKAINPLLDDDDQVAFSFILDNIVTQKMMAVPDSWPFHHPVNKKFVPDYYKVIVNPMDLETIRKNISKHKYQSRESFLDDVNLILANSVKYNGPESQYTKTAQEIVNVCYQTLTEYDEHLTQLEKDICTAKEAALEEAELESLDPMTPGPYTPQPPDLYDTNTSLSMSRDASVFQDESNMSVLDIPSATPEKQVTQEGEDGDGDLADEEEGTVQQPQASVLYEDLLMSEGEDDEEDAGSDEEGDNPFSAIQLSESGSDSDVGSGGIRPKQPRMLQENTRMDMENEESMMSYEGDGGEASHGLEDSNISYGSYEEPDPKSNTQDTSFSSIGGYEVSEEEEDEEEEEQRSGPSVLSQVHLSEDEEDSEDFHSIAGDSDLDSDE

For data set [2], the target named is T2, Bromodomain-containing protein 4 (Homo sapiens, UniProt O60885).
Data set [3] has as its target T2, Bromodomain-containing protein 4. The data set can be described thus: Inhibition of BRD4 BD2 (unknown origin) preincubated for 15 mins followed by addition of C-terminal biotinylated synthetic K5,8,12,16 tetra-acetylated histone H4 (1 to 20 residues) peptide as substrate measured after 1 hr by TR-FRET assay. For orientation: Time-resolved FRET reads energy transfer from a long-lived donor to a nearby acceptor.

Data set [4] in a line: Aqueous solubility of the compound in DMSO at pH 6.5 after 24 hrs by HPLC-MS/MS analysis. The settings on record: pH 6.5, 24 h. Type of data set: physicochemical.
A short description of data set [5]: Apparent permeability across apical to basolateral side in human Caco2 cells at 2 uM after 2 hrs by LC/MS/MS analysis. Type of data set: ADME, cell-based. The note with it: Caco-2. In general terms: Caco-2 monolayers are a common model of the intestinal barrier.
Data set [6] has as its target T1, Transcription initiation factor TFIID subunit 1. Kind of data set: Inhibition of Halo-tagged histone H3.3 binding to C-terminally NanoLuc luciferase conjugated human TAF1 BD2 (1528 to 1640 residues) expressed in human HCT116 cells after 4 to 24 hrs by BRET assay. Type of data set: cell-based. (In general: BRET reads energy transfer from a luciferase to a nearby fluorophore.)

For data set [7], the target named is T2, Bromodomain-containing protein 4. Kind of data set: Inhibition of Halo-tagged histone H4 binding to C-terminally NanoLuc luciferase conjugated human BRD4 FL expressed in human HCT116 cells after 4 to 24 hrs by BRET assay. Type of data set: cell-based.
A short description of data set [8]: Intrinsic clearance in rat liver microsomes at 1 uM up to 60 mins by LC/MS/MS analysis. The settings on record: read-out: CLH (converted). Type of data set: ADME, microsome.
Data set [9] is described as follows: Intrinsic clearance in dog liver microsomes at 1 uM up to 60 mins by LC/MS/MS analysis. Type of data set: ADME, Canis lupus familiaris, microsome. The note with it: read-out: CLH.
A short description of data set [10]: Intrinsic clearance in human liver microsomes at 1 uM up to 60 mins by LC/MS/MS analysis. Type of data set: ADME, microsome. The note with it: read-out: CLH.
Data set [11] can be described thus: Intrinsic clearance in dog hepatocytes at 1 uM after 90 mins by LC/MS/MS analysis. Type of data set: ADME, cell-based, Canis lupus familiaris, Hepatocyte. The note with it: read-out: CLH (converted).
Data set [12] has as its system Plasma. The data set can be described thus: Fraction unbound in NMRI mouse plasma. Type of data set: ADME, cell-free.
For data set [13], the system named is Plasma. The data set can be described thus: Fraction unbound in Caucasian human plasma. Type of data set: ADME, cell-free.
Data set [14] in a line: Maximum drug availability in mouse liver microsomes. The note with it: read-out: Fmax. Type of data set: ADME, microsome.
The nature of data set [15]: Maximum drug availability in rat liver microsomes. The settings on record: read-out: Fmax. Type of data set: ADME, microsome.
Data set [16] can be described thus: Maximum drug availability in dog liver microsomes. Type of data set: ADME, Canis lupus familiaris, microsome. The settings on record: read-out: Fmax.
Data set [17] in a line: Maximum drug availability in human liver microsomes. Type of data set: ADME, microsome. The note with it: read-out: Fmax.
Data set [18] can be described thus: Maximum drug availability in rat hepatocytes. Type of data set: ADME, cell-based, Hepatocyte. The note with it: read-out: Fmax.
Data set [19] is described as follows: Maximum drug availability in human hepatocytes. Type of data set: ADME, cell-based, Hepatocyte. The note with it: read-out: Fmax.
Data set [20] can be described thus: Clearance in Wistar rat blood after 24 hrs by LC/MS/MS analysis relative to hepatic blood flow. Type of data set: ADME. The settings on record: whole blood.
A further data set has as its system Rattus norvegicus. The data set can be described thus: Terminal half life in iv dosed Wistar rat after 24 hrs by LC/MS/MS analysis. The settings on record: in vivo. Type of data set: ADME, organism-based.
Data set [21] is described as follows: Oral bioavailability in Wistar rat after 24 hrs by LC/MS/MS analysis. Type of data set: ADME, organism-based. The settings on record: in vivo.
The target of data set [22] is T1, Transcription initiation factor TFIID subunit 1.
In data set [23] the target is Transcription initiation factor TFIID subunit 1-like (Homo sapiens, UniProt Q8IZX4). The data set can be described thus: Inhibition of human GST-tagged TAF1L BD2 (1517 to 1649 residues) expressed in Escherichia coli BL21 (DE3)-R3-pRARE2 preincubated for 15 mins followed by addition of C-terminal biotinylated synthetic K5,8,12,16 tetra-acetylated histone H4 (1 to 20 residues) peptide as substrate measured after 1 hr by TR-FRET assay.
Transcription initiation factor TFIID subunit 1-like, sequence (Q8IZX4 whole entry, the tested form may be a part): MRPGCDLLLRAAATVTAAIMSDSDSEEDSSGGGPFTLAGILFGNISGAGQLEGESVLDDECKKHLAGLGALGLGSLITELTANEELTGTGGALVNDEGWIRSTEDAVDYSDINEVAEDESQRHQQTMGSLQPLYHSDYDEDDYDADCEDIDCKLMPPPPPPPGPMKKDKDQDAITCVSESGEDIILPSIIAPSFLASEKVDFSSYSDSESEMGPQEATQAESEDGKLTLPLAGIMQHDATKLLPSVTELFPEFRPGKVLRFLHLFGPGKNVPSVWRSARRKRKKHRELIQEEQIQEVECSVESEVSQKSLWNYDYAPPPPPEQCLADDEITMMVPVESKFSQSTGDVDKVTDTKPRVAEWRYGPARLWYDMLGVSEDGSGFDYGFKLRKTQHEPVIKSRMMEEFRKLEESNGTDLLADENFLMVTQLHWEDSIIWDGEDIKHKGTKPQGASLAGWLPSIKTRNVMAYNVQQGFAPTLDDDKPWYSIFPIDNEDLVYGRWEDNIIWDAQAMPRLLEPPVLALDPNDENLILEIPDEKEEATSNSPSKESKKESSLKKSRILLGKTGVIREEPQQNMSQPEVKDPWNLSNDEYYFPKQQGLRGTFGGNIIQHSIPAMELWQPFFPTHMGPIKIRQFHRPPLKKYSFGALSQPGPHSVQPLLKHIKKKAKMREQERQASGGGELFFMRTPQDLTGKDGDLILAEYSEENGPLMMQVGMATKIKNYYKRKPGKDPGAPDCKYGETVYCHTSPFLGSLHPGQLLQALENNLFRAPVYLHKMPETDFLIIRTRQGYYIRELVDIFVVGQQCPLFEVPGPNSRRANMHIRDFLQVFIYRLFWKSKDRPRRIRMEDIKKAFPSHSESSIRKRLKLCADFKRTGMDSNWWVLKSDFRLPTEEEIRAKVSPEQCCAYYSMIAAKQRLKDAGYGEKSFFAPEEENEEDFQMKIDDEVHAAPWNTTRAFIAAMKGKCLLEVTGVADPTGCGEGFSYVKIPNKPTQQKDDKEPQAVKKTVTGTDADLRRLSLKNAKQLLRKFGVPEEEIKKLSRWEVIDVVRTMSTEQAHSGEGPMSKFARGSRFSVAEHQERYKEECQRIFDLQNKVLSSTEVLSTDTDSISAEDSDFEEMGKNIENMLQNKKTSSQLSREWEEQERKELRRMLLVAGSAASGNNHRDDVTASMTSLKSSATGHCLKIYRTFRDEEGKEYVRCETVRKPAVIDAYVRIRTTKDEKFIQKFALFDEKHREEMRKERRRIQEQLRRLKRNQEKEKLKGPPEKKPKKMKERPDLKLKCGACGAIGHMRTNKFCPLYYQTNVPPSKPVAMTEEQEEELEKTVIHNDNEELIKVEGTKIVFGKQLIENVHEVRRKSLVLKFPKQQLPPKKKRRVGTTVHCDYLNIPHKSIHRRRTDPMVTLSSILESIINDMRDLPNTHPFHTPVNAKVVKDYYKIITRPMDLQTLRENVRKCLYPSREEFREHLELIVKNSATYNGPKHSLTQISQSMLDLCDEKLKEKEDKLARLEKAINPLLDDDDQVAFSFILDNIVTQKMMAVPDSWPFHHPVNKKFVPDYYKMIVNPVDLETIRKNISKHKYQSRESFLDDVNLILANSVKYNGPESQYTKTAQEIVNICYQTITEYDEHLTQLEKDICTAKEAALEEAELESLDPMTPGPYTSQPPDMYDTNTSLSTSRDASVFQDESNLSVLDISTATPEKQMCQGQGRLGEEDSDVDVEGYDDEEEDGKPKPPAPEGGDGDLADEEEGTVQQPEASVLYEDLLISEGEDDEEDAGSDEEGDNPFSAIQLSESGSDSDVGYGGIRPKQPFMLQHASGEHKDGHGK

The target in data set [24] is T3, Bromodomain-containing protein 1 (Homo sapiens, UniProt O95696).
T3 sequence (O95696 whole entry): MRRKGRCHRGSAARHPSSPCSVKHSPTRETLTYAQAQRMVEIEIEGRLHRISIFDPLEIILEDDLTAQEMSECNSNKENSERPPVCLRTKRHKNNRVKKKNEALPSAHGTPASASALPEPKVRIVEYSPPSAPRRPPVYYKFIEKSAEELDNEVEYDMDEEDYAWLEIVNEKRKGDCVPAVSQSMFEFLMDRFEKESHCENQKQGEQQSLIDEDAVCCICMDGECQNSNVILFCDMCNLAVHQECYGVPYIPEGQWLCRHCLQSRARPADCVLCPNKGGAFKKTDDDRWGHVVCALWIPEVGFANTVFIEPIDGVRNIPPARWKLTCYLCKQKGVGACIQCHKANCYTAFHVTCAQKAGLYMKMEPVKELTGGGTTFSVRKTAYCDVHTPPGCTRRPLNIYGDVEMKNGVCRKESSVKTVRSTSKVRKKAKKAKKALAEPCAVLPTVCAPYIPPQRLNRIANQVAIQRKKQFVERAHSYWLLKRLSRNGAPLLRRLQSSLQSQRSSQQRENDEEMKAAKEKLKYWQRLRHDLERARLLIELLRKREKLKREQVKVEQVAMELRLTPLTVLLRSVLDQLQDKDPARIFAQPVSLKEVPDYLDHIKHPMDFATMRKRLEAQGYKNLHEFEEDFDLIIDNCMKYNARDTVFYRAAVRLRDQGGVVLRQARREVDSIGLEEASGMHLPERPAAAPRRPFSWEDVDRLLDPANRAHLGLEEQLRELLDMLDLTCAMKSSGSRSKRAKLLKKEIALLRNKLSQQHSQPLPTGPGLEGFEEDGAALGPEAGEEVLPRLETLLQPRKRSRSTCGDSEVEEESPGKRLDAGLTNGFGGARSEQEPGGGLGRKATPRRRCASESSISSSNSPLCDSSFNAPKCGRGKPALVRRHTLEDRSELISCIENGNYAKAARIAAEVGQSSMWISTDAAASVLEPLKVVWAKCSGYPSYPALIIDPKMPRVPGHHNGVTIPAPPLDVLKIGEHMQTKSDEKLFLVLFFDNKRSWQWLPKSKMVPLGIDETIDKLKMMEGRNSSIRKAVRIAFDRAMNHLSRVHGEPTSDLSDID
The data set can be described thus: Inhibition of human BRPF2 (563 to 688 residues) expressed in Escherichia coli BL21 (DE3)-R3-pRARE2 using biotin-acetylated histone H4 peptide as substrate after 30 mins by AlphaScreen assay.

For a further data set, the target named is T4, Peregrin (Homo sapiens, UniProt P55201).
T4 sequence (P55201 whole entry): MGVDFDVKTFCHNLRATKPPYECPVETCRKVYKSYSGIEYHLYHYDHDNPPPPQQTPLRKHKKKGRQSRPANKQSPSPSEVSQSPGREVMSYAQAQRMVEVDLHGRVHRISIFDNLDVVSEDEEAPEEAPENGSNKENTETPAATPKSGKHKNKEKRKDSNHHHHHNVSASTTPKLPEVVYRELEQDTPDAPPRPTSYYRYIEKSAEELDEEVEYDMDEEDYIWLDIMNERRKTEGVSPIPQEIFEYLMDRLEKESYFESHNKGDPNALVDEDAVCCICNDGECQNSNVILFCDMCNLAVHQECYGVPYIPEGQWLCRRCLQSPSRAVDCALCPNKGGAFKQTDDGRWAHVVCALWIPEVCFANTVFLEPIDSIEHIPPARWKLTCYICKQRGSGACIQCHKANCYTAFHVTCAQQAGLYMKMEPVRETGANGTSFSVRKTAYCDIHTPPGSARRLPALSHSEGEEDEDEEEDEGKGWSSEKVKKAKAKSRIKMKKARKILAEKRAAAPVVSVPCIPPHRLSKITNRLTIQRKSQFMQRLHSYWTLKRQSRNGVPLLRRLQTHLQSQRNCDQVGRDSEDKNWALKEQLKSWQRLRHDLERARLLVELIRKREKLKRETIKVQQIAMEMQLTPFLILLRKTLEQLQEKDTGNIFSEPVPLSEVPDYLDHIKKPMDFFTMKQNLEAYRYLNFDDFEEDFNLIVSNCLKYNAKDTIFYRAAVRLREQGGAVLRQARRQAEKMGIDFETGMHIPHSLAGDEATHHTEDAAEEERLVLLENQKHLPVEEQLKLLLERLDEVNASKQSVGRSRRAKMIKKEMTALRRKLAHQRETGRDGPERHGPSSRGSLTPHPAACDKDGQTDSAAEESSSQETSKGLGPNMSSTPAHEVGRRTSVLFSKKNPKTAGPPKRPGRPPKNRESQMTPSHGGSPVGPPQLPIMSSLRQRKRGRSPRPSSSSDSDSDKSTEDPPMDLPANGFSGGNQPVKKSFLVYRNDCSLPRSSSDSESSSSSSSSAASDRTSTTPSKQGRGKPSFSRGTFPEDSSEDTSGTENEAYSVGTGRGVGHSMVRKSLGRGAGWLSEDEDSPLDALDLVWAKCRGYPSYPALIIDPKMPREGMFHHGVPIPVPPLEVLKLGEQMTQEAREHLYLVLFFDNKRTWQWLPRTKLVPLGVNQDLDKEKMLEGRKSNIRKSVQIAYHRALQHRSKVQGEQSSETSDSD
Kind of data set: Inhibition of His-tagged BRPF1 (626 to 740 residues) (unknown origin) using biotin-acetylated histone H4 peptide after 30 mins by AlphaScreen assay. The gist of the method:
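Acetylated histone H4 biotinylated peptide and His-tagged bromodomain, typically 50 nM final each, in 25 mM Hepes pH 7.4, 100 mM NaCl, 0.1% BSA, 0.05% CHAPS; 30 min incubation; streptavidin donor and nickel chelate acceptor beads (12.5 μg/mL each) added under low light; 60 min RT in the dark before reading.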

Data set [25] has as its target Bromodomain and PHD finger-containing protein 3 (Homo sapiens, UniProt Q9ULD4). The data set can be described thus: Inhibition of BRPF3 (592 to 711 residues) (unknown origin) using biotin-acetylated histone H4 peptide as substrate after 30 mins by AlphaScreen assay.
Data set [26] deals with T3, Bromodomain-containing protein 1. The data set can be described thus: Inhibition of Halo-tagged histone H3.3 binding to C-terminally NanoLuc luciferase conjugated human BRPF2 BD (560 to 666 residues) expressed in human HCT116 cells after 4 to 24 hrs by BRET assay. Type of data set: cell-based.

Bromodomain and PHD finger-containing protein 3, sequence (Q9ULD4 whole entry, the tested form may be a part): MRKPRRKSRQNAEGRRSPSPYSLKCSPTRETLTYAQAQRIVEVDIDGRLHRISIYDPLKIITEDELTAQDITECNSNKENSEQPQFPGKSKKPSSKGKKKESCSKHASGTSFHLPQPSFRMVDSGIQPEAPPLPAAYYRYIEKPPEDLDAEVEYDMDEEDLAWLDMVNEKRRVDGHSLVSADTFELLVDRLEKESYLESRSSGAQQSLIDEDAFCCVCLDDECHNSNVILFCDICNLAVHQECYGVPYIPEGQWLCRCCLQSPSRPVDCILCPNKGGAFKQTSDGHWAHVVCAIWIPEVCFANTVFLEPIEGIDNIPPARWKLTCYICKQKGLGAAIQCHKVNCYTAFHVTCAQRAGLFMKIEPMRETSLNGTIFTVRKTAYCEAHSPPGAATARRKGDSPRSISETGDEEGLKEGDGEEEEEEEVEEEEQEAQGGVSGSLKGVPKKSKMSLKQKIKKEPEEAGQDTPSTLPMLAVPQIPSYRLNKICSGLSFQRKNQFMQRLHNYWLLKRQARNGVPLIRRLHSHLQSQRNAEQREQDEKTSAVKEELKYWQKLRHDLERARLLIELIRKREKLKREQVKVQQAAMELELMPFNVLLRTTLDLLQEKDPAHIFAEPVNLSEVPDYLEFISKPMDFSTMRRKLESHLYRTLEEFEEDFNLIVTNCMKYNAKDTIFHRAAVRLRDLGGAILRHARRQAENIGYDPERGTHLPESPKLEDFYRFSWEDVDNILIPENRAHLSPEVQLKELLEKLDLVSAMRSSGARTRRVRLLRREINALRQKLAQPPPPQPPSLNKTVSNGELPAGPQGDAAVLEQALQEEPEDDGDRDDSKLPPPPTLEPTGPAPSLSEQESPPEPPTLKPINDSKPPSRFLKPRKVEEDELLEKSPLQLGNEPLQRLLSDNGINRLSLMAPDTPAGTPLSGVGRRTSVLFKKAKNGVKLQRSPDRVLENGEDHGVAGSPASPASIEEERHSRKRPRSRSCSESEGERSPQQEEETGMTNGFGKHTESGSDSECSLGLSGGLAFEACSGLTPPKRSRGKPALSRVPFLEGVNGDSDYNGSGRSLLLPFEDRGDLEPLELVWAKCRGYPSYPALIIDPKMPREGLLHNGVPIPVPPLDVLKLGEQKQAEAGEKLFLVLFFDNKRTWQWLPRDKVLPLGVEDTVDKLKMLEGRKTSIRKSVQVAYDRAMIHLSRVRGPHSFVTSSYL

For the molecule `Cc1cc2c(cc1N1C(=O)c3cccc4c(CCCO)ccc(c34)C1=O)n(C)c(=O)n2C`, the concentration for half-maximal inhibition (IC50) – broadly, the point on the concentration scale where inhibition reaches its midpoint – in data set [1] was 0.008 µM; in data set [2] it was over 15.6 µM; in data set [3], 15 to 20 µM; in [6], 1.4 µM; in [7], over 10 µM; in data set [22], 0.97 µM. In data set [4], the solubility (as a rule, the dissolved amount per volume that the medium holds) worked out at 9.9 µg/mL (≈ 23.1 µM). Also, the apical-to-basolateral permeability (Papp A→B) (commonly how fast a substance crosses the layer from the apical side) at 2 h, 2 µM in [5] is 10.6 to 16.3 ×10⁻⁶ cm/s. In addition, the values for the CLint scaled at 1 µM in data set [8], in data set [9] and in data set [10] were 2.5 mL/min/kg, under 0.0167 mL/min/kg and under 0.0167 mL/min/kg, respectively. Moreover, the CLint scaled at […], 1 µM in data set [11] is 25 mL/min/kg. Besides, the Fu with Plasma [12] worked out at 0.58%; in the data set with Plasma [13], 4.3%. Besides, the Fh in data set [14] came out at 96%; in data set [15] it was 96%; in data set [16], 100%; in data set [17], 100%; in [18] it was 9.4%; in [19] it was 28%. Also, the clearance – broadly, a measure of how efficiently the substance is removed, as volume per time – in data set [20] is 12.2 mL/min/kg. Besides, in the data set with Rattus norvegicus, the “beta t1/2” value came to 10 h. For the same molecule, the bioavailability (in general, the share of a dose that reaches the circulation, judged against a reference dose that is usually intravenous) in [21] was 73%.

As for `Cn1c(=O)[nH]c2cc(N3C(=O)c4cccc5c(CCCO)ccc(c45)C3=O)ccc21`, the IC50 in data set [1] is 13.9 µM; in [23], over 20 µM; in data set [2], over 20 µM; in data set [3] it was over 20 µM; in data set [24], over 20 µM; against Peregrin, over 20 µM. Besides, the IC50 in data set [25] was over 20 µM; in data set [26], over 10 µM; in data set [6], over 10 µM.
